# Activity calls are given as the source filed them. No cut-off for these calls is given here.
# Experiments:
# [1] = target: T1, Adrenergic receptor alpha-1 (Rattus norvegicus) (UniProt P15823+P23944+P43140); assay: In vitro inhibition of the contractile effect of phenylephrine on the isolated rat anococcygeus; potency relative to idazoxan.; assay type: functional
# [2] = target: T2, Alpha-2 adrenergic receptor (Mus musculus) (UniProt P30545+Q01338+Q01337); assay: Presynaptic alpha-2 adrenergic receptor from mouse vas deferens agonistic activity relative to clonidine = 1.; assay type: functional, tissue-based
# Procedure, shortened: (§1)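 Isolated tissue agonist test, potency compared directly with the standard in the same experiment. Standard dose-response curves were run before and after the test compound's curve. Rat anococcygeus (male Sprague-Dawley, 200-250 g; Krebs, 30 °C, 95% O2/5% CO2) was compared with phenylephrine. Field-stimulated mouse vas deferens (0.1 Hz, Mg-free Krebs, 30 °C) was compared with clonidine.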
# [3] = Selectivity between pre- and post-synaptic sites of action.; assay type: functional
# [4] = target: T1, Adrenergic receptor alpha-1 (Rattus norvegicus); assay: Post-synaptic alpha-1 adrenergic receptor (rat anococcygeus) agonistic activity relative to phenylephrine; Inactive; assay type: functional; procedure, shortened: as §1
# [5] = target: T2, Alpha-2 adrenergic receptor (Mus musculus); assay: Ability to antagonize the inhibitory effect of clonidine on the mouse vas deferens is the presynaptic alpha-2 adrenergic receptor antagonist potency relative to idazoxan = 1.; assay type: functional, tissue-based
# Procedure, shortened: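 Male adult mouse vasa deferentia (MFI >30 g), 0.5 g initial tension, Mg-free Krebs, 30 °C, 95% O2/5% CO2. Field stimulation at 0.1 Hz, 3-ms pulses, 100-140 V set to give ~100-mg twitch, recorded isometrically.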
# [6] = target: T1, Adrenergic receptor alpha-1 (Rattus norvegicus); assay: Agonism at Alpha-1 adrenoceptor determined in rat anococcygeus preparation; Inactive.; assay type: functional; procedure, shortened: as §1
# [7] = target: T3, Alpha-2 adrenergic receptor (Mus musculus, UniProt P30545+Q01338+Q01337); assay: Alpha-2 adrenergic receptor […] in mouse vas deferens relative to clonidine; assay type: functional, tissue-based; procedure, shortened: as §1
# T3 sequence (P30545 whole entry): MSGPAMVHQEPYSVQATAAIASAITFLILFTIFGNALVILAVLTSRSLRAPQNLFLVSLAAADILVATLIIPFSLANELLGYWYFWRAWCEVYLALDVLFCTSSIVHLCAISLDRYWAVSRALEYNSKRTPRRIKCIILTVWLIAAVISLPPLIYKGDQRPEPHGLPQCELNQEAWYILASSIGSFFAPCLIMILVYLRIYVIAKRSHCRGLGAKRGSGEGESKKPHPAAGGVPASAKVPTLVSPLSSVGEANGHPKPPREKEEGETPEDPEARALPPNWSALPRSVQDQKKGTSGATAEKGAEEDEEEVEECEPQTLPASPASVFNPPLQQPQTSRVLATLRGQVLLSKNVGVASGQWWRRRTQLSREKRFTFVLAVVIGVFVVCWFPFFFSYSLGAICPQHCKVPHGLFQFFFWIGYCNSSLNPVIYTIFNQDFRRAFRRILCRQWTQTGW
# T3 sequence (Q01338 whole entry): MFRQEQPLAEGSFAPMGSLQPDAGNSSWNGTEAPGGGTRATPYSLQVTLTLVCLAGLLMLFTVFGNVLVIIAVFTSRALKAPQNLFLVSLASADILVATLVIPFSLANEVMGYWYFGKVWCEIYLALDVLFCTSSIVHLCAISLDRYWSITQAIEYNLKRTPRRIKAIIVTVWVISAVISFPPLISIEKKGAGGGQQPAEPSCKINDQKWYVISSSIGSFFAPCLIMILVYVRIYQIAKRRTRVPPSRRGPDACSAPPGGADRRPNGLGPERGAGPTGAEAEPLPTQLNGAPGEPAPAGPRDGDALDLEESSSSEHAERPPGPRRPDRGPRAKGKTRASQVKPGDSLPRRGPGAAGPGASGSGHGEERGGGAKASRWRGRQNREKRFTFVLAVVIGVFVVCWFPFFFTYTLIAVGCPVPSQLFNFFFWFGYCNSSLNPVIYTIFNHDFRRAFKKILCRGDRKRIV
# T3 sequence (Q01337 whole entry): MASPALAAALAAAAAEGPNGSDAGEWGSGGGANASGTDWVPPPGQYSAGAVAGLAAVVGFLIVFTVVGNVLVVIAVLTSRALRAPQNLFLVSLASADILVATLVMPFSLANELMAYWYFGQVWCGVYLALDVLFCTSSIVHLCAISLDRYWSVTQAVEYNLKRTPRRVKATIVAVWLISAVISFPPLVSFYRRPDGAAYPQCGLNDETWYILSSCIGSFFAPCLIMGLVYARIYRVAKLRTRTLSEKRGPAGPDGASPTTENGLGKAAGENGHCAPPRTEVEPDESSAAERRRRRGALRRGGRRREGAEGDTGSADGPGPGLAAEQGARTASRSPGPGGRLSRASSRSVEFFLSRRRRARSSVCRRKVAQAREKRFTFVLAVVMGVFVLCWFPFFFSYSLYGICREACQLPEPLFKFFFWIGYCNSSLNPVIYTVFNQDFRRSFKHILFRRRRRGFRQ
# [8] = Ratio of agonist potencies against alpha2 and alpha-1 adrenoceptors; assay type: functional
# [9] = target: T4, Adrenergic receptor alpha-1 (Rattus norvegicus, UniProt P15823+P23944+P43140); assay: Alpha-1 adrenergic receptor […] in rat anococcygeus assay; assay type: functional; procedure, shortened: as §1
# T4 sequence (P15823 whole entry): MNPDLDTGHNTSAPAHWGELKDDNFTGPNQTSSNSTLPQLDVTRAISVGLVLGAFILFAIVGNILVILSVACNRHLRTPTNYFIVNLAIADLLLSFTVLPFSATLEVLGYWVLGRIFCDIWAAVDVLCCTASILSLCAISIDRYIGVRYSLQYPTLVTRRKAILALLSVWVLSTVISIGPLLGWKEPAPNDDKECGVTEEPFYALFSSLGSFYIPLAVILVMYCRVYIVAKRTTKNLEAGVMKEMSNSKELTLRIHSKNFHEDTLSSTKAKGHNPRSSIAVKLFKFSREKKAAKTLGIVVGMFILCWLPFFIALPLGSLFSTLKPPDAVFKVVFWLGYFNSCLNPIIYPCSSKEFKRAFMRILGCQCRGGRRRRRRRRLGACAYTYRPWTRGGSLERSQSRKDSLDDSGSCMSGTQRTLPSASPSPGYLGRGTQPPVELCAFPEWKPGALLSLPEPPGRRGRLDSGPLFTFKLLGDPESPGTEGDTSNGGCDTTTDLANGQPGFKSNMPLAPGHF
# T4 sequence (P23944 whole entry): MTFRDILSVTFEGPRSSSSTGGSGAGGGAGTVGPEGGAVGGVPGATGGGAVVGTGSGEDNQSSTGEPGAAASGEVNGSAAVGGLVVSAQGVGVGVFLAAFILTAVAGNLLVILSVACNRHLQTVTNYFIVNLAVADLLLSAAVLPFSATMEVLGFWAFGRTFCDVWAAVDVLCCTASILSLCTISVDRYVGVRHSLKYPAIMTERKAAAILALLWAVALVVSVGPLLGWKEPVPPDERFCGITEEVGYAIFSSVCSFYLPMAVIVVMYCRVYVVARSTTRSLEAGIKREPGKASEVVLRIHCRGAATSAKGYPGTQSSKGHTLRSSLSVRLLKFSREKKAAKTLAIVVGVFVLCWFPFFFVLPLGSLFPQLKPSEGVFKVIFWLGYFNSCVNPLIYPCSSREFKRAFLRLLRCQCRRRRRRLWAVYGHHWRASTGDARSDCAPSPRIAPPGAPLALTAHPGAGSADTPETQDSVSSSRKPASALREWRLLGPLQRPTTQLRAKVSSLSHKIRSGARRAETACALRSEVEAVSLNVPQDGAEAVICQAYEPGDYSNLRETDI
# T4 sequence (P43140 whole entry): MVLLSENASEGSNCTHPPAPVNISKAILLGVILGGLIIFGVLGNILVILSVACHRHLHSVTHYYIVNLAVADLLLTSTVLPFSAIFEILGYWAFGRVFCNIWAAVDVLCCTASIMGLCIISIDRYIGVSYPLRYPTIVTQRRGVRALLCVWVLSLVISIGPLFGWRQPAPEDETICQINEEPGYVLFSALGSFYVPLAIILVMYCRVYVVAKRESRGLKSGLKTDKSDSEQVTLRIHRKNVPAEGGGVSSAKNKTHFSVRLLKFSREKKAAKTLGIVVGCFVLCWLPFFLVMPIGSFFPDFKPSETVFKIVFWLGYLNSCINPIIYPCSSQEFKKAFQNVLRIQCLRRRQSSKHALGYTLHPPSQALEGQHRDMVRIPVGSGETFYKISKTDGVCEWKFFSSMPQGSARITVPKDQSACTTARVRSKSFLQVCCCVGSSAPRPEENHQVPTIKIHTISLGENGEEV
# [10] = target: T2, Alpha-2 adrenergic receptor (Mus musculus); assay: Presynaptic alpha-2 adrenergic receptor agonist activity in isolated mouse vas deferens; assay type: functional, tissue-based
# Procedure, shortened: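 Vasa deferentia from adult male MFI mice (>30 g) were held at 0.5 g initial tension in Mg-free Krebs solution at 30 °C, gassed with 95% O2/5% CO2. Tissues were field-stimulated at 0.1 Hz with 3-ms pulses, with voltage (100-140 V) set for about 100-mg twitches, recorded isometrically. Potency was expressed relative to the standard, run before and after each analogue curve in the same tissue.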
# [11] = target: T2, Alpha-2 adrenergic receptor (Mus musculus); assay: Inhibition of alpha-2 adrenergic receptor; assay type: functional
# [12] = target: T2, Alpha-2 adrenergic receptor (Mus musculus); assay: Presynaptic alpha-2 adrenergic receptor agonistic activity in mouse vas deferens relative to clonidine; assay type: functional, tissue-based; procedure, shortened: as §1
# [13] = target: T3, Alpha-2 adrenergic receptor; assay: Alpha-2 adrenergic receptor […] in mouse vas deferens assay compared to clonidine; assay type: functional, tissue-based; procedure, shortened: as §1
# [14] = target: T1, Adrenergic receptor alpha-1 (Rattus norvegicus); assay: In vitro inhibition of the contractile effect of phenylephrine on the isolated rat anococcygeus; potency relative to idazoxan; Inactive.; assay type: functional
# [15] = target: T1, Adrenergic receptor alpha-1 (Rattus norvegicus); assay: Post-synaptic alpha-1 adrenergic receptor (rat anococcygeus) agonistic activity relative to phenylephrine; assay type: functional; procedure, shortened: as §1
# [16] = target: T1, Adrenergic receptor alpha-1 (Rattus norvegicus); assay: Agonism in vitro at Alpha-1 adrenoceptor determined in rat anococcygeus preparation.; assay type: functional; procedure, shortened: as §1
Structure (SMILES),Antagonist potency [1],Agonist potency [2],Ratio [3],Antagonist potency [5],Agonist potency [6],pA2 [7],Selectivity ratio [8],pA2 [9],also measured
COc1ccc2c(c1)CC(C1=NCCN1)O2 (configuration not stated),0.023,inactive,5.2,0.12,–,–,–,–,Agonist potency [4]: inactive
Cc1cccc2c1OC(C1=NCCN1)C2.Cl (configuration not stated),0.67,inactive,2.4,1.6,inactive,8.22,–,–,–
Cl.Clc1ccc2c(c1)CC(C1=NCCN1)O2 (configuration not stated),0.35,inactive,1.5,0.53,inactive,7.8,5.6,7.05,–
CCCCCC1(C2=NCCN2)Cc2ccccc2O1.Cl (configuration not stated),1,inactive,0.44,0.44,inactive,7.97,32,6.47,–
Cl.Clc1cccc2c1OC(C1=NCCN1)C2 (configuration not stated),1,inactive,0.64,0.64,inactive,7.64,–,–,–
CCCC1(C2=NCCN2)Cc2ccccc2O1.Cl (configuration not stated),1,inactive,1.9,1.9,inactive,8.63,175,6.39,–
Clc1cccc(Cl)c1NC1=NCCN1,–,–,–,–,–,–,–,–,pD2 [10]: 8.8; IC40 [11]: 3.68 nM
CCC1(C2=NCCN2)Cc2ccccc2O1.Cl (configuration not stated) [EFAROXAN HYDROCHLORIDE],0.3,inactive,6,1.8,inactive,8.32,258,5.91,–
CC1(C2=NCCN2)Cc2ccccc2O1 (configuration not stated),0.35,–,0.71,0.25,–,–,–,–,Agonist potency [12]: 0.002; Agonist potency [4]: inactive
Cl.c1ccc2c(c1)OCC(C1=NCCN1)O2 (configuration not stated) [IDAZOXAN HYDROCHLORIDE],–,–,–,–,–,–,–,–,pA2 [13]: 7.98
Cc1cc(Cl)cc2c1OC(C1=NCCN1)C2 (configuration not stated),–,inactive,–,0.5,–,–,–,–,Antagonist potency [14]: inactive; Agonist potency [15]: 1
Cl.c1ccc2c(c1)CC(C1=NCCN1)O2 (configuration not stated),0.16,inactive,10.6,1.7,–,8.35,–,–,Agonist potency [16]: 0.01
